Assay outcomes from PubChem BioAssay.
ABCG2 inh – human ABCG2 inhibition, ABCB1 as counter-screen; Q9UNQ0; IgMXP3 cells, JC-1 efflux, flow cytometry; inhibition, % at 6.6 µM; hit rate 0.1% among 190,000; AID 1325;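 active = inhibition above 80%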;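 note: 0% = DMSO and 100% = nicardipine control wells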
Target sequence (Q9UNQ0 whole entry, looked up): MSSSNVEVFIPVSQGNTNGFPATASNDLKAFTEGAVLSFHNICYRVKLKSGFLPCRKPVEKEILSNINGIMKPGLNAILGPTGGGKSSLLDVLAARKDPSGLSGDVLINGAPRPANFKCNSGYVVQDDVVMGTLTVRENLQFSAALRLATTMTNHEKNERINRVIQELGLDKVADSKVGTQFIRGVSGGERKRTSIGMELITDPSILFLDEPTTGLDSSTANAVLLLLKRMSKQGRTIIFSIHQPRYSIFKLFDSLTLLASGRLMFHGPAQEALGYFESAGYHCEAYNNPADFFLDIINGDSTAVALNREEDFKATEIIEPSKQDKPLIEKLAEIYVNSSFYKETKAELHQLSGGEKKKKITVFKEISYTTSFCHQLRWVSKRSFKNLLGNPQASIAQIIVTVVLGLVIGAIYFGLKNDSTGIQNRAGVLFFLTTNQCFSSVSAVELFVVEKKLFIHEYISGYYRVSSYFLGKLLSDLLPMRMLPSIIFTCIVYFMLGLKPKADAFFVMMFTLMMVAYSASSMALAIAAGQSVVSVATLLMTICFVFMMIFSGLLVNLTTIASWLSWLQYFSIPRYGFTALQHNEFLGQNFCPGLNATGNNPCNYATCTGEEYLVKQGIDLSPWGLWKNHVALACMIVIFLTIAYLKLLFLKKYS
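Test system: ABCG2 IgMXP3 and barcoded ABCB1 CCRF-Adr cell mix; Schedule: cells with compound and JC-1, 10 min at 25 °C, rotating, no wash; Technique: flow cytometry of retained JC-1 fluorescence; Measure: % inhibition of efflux relative to nicardipine and DMSO; Controls: nicardipine high and DMSO low controls.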
MEKK2 WT-MEK5 – raises or lowers MEK5 binding to wildtype human MEKK2 PB1 domain. Q9Y2U5. bead flow cytometry, Alexa488-MEK5 binding to MEKK2 WT; actives lie on both sides. binding response (% of control), % at 10 µM. hit rate 1.1% among 290,000. AID 1531; in the data active = binding response below about 67% or above about 130%
MEKK3 PB1 HTS – MEKK3-MEK5 PB1 interaction, increase or decrease; bead-based flow cytometry, Alexa488-MEK5 binding to MEKK3; actives lie on both sides; 0 = blocked by unlabeled MEK5, 100 = vehicle; binding response (% of control), % at 10 µM; hit rate 1.4% among 290,000; AID 1529;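 active = binding response more than 3 SD above or below the average of its plate-row segment, actives on both sides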;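 note: Alexa488 bead fluorescence after subtracting the streptavidin-only scavenger bead signal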
ABCB1 block – inhibitors of human ABCB1 transporter, ABCG2 counter-screen. P08183. CCRF-Adr cells, JC-1 efflux, flow cytometry. inhibition, % at 6.6 µM. hit rate 0.067% among 190,000. AID 1326; in the data active = inhibition above about 40%;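 note: 0% = vehicle and 100% = reference inhibitor; higher value means more JC-1 retained so stronger ABCB1 efflux block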
MEKK2 mut-MEK5 – signal of MEK5 binding to mutant human MEKK2 PB1 domain; bead flow cytometry, Alexa488-MEK5 binding to MEKK2 mutant; percent response, % at 10 µM; hit rate 0.35% among 290,000; in the data active = percent response above about 24%, passing the limit was not always enough
MEKK2wt confirm – raises or lowers MEK5 binding to wildtype human MEKK2, retest; hit rate 2.4% among 5,900; shares compounds with MEKK3 PB1 HTS; binding response (% of control), % at 10 µM; bead flow cytometry, Alexa488-MEK5 binding to MEKK2 WT; actives lie on both sides; in the data active = binding response below about 16% or above about 210%; inactive = in between
MEKK2mut confirm – signal of MEK5 binding to mutant human MEKK2, retest; shares compounds with MEKK3 PB1 HTS; bead flow cytometry, Alexa488-MEK5 binding to MEKK2 mutant; percent response, % at 10 µM; hit rate 2% among 5,900; AID 1893; in the data active = percent response mostly above about 71%, no sharp cut-off; inactive = mostly below about 38%;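 note: higher means compound restores mutant binding toward wildtype level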
MEKK3-MEK5 inh – confirmation of inhibitors of MEK5 binding to human MEKK3; shares compounds with MEKK3 PB1 HTS; bead flow cytometry, Alexa488-MEK5 binding to MEKK3; stronger effect = lower value; binding response (% of control), % at 10 µM; hit rate 1.8% among 5,900;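 active = binding response below 72% of control, or above a set upper limit, though filed actives all read lower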;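 note: 100% = DMSO only wells and 0% = binding blocked by excess unlabeled MEK5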
Active calls of the source: *; x = no result shown; [ ] = remark or other dose. Shown are actives, neighbours in structure and some others; about 2.3% of the full set was active somewhere.

SMILES	ABCG2 inh	MEKK2 WT-MEK5	MEKK3 PB1 HTS	ABCB1 block	MEKK2 mut-MEK5	MEKK2wt confirm	MEKK2mut confirm	MEKK3-MEK5 inh
CCc1ccc(C2=NNC(=Nc3cccc(S(=O)(=O)N(C)C)c3)SC2)cc1	-2.9	104.0	128.0*	-0.5	0.0	101.0	-2.0	103.0
CCCCOc1ccc(N2C(=O)CC(NCCc3ccc(S(N)(=O)=O)cc3)C2=O)cc1 (configuration not stated)	15.9	119.0	122.0*	-1.8	5.0	111.0	7.0	105.0
C=CCN(c1ccccc1)S(=O)(=O)c1cccc(C(=O)N2CC(C)CC(C)C2)c1 (configuration not stated)	x	112.0	104.0	x	8.0	x	x	x
CC(NC(=O)c1ccc(Cl)cc1)c1nnc(SCC(=O)NC2=NCCS2)n1C (configuration not stated)	x	98.0	97.0	x	2.0	x	x	x
NS(=O)(=O)c1cccc(NC(=O)CN2CCc3ccccc32)c1	0.5	21.0*[inhibitor]	98.0	-0.2	18.0	84.0	-18.0	90.0
CCCCNC(=S)Nc1ccc2nc(N3CCN(CC)CC3)cc(C)c2c1	x	139.0*	111.0	x	27.0*	144.0	30.0	109.0
Cc1ccc(-n2nc3c(c2NC(=O)/C=C\c2ccc4c(c2)OCO4)CSC3)c(C)c1	1.9	83.0	72.0*[inhibitor]	0.1	-7.0	98.0	-3.0	102.0
COc1ccc(/C=N/Nc2ncnc3sc(C)c(C)c23)cc1	18.7	107.0	133.0*	1.6	1.0	106.0	-3.0	102.0
Cc1cc(-c2ccc(Cl)cc2)n2ncnc2n1	x	59.0	50.0*[inhibitor]	x	-39.0	101.0	-3.0	95.0
Cc1cc(C(=O)OCC(=O)Nc2ccccc2F)c(C)o1	9.4	118.0	112.0	1.1	9.0	x	x	x
CCN1/C(=N\N)c2cccc3cccc1c23	-3.7	-8.0*	58.0*[inhibitor]	-0.8	-11.0	64.0	-11.0	77.0
COc1cc(OC)c(OC)cc1CNC(=O)c1ccc(COc2ccccc2)cc1	x	96.0	97.0	x	-4.0	x	x	x
Cc1cc(SCc2ccc(Br)cc2)nc(=O)[nH]1	x	97.0	99.0	x	5.0	x	x	x
COc1ccc(NC(=O)N2CCN(c3cccc(C(F)(F)F)c3)CC2)cc1	9.7	0.0*[inhibitor]	0.0*[inhibitor]	0.6	-21.0	97.0	-4.0	101.0
O=C(Cc1cccs1)NCCc1ccc(Cl)cc1	x	106.0	100.0	x	6.0	x	x	x
O=C(CSc1nc(C2CCCCC2)n(-c2ccccc2)n1)NCCN1C(=O)CSC1=O	1.2	109.0	104.0	0.6	11.0	x	x	x
Cc1nnc(SCc2ccccc2CSc2nnc(C)s2)s1	3.5	113.0	130.0*	1.7	0.0	106.0	7.0	107.0
COc1cccc(Nc2ccc(Nc3cccc(OC)c3)nn2)c1	4.2	172.0*	113.0	-0.1	76.0*	108.0	2.0	103.0
C[C@]12CCC(=O)CC1CCC1C2CC[C@@]2(C)C1CC[C@@]21CCO1 (some centres not stated)	x	101.0	107.0	x	11.0	x	x	x
CCN1C(c2ccccc2)=C(c2ccccc2)S/C1=C/C=C1\SC(=S)N(C)C1=O	-0.4	-7.0*	37.0*[inhibitor]	-0.2	-15.0	29.0	-20.0	51.0*
COc1ccc(C[C@H]2CN3C(=NC[C@@H]3Cc3ccccc3)N2CCNC(=O)CCC2CCCCC2)cc1	1.9	179.0*	110.0	1.4	40.0	134.0	19.0	106.0
CCC(C)NC(=O)C1CCN(S(=O)(=O)N2CCOCC2)CC1 (configuration not stated)	0.6	94.0	98.0	0.1	-3.0	x	x	x
CC1=[N+](C)c2ccc3ccccc3c2C1(C)C	0.1	x	89.0	0.1	71.0*	88.0	5.0	91.0
COc1ccc(NC(=O)CN2C(=O)NC3(CCCC3)C2=O)cc1Cl	x	94.0	93.0	x	0.0	x	x	x
COc1ccc(NC(=O)CSc2ncccc2C(=O)OC(C)C)cc1OC	2.8	104.0	100.0	1.0	5.0	x	x	x
SMILES	ABCG2 inh	MEKK2 WT-MEK5	MEKK3 PB1 HTS	ABCB1 block	MEKK2 mut-MEK5	MEKK2wt confirm	MEKK2mut confirm	MEKK3-MEK5 inh
CC1=C(C(=O)OCC(C)C)C(c2ccccc2Cl)NC(=O)N1C (configuration not stated)	2.7	106.0	105.0	1.3	12.0	x	x	x
COc1cccc2cc(C(=O)NCc3ccccc3Cl)c(=O)oc12	x	104.0	100.0	x	4.0	x	x	x
Cc1cccc(C(=O)N(Cc2nc3ccccc3c(=O)[nH]2)C2CCCC2)c1	0.6	89.0	100.0	0.1	-11.0	x	x	x
COc1ccc(NC2CCCN(C(=O)Cn3ccc(C)n3)C2)cc1OC (configuration not stated)	x	106.0	102.0	x	0.0	x	x	x
CCCc1cc(=O)oc2cc(C)cc(OCC(=O)Nc3ccc(CN4CCOCC4)cc3)c12	x	110.0	103.0	x	2.0	x	x	x
c1cncc(-c2nc(NCc3cccs3)c3ccccc3n2)c1	3.0	87.0	84.0	0.7	-3.0	x	x	x
CCOC(=O)C1CCN(S(=O)(=O)c2ccc3c(c2)CC(C)N3C(=O)C2CCC2)CC1 (configuration not stated)	x	103.0	100.0	x	0.0	x	x	x
O=C(OCc1cc2ccccc2[nH]c1=O)C1CCCCC1	4.6	100.0	100.0	1.7	4.0	x	x	x
CCCCN(C(=O)CCC(=O)Nc1cc(C)on1)C(C(=O)NC1CCCC1)c1ccccc1OCC (configuration not stated)	x	90.0	98.0	x	-3.0	x	x	x
N#C/C(=C\c1ccc(N2CCOCC2)cc1)c1ccccc1	13.6	100.0	137.0*	1.0	0.0	102.0	2.0	101.0
Cc1nc2scc(C)n2c(=O)c1S(=O)(=O)N1CCN(c2ccc([N+](=O)[O-])cc2)CC1	x	95.0	97.0	x	0.0	x	x	x
CC1=CC2=NC(=O)/C(=C\c3cccn3CCOc3ccccc3)C(=N)N2O1	24.7	110.0	132.0*	2.5	1.0	100.0	-4.0	104.0
Cc1onc(-c2c(F)cccc2Cl)c1C(=O)OCC(=O)NC1CC1	6.7	90.0	70.0*[inhibitor]	1.6	-2.0	98.0	-3.0	102.0
Cc1nn(C)c(=O)n1N(C)c1ncc(C(F)(F)F)cc1Cl	1.6	114.0	139.0*	0.6	3.0	90.0	-4.0	97.0
COc1ccc(OC)c(NC(=O)CSc2ncccc2C(=O)O)c1	1.1	103.0	99.0	0.5	2.0	x	x	x
CCCN1C2CCCC1CC(NC(=O)c1cc(OC)cc(OC)c1)C2 (configuration not stated)	x	100.0	95.0	x	0.0	x	x	x
